For one experiment, the target named is T1, B1 bradykinin receptor (Homo sapiens, UniProt P46663).
T1 sequence (P46663 whole entry): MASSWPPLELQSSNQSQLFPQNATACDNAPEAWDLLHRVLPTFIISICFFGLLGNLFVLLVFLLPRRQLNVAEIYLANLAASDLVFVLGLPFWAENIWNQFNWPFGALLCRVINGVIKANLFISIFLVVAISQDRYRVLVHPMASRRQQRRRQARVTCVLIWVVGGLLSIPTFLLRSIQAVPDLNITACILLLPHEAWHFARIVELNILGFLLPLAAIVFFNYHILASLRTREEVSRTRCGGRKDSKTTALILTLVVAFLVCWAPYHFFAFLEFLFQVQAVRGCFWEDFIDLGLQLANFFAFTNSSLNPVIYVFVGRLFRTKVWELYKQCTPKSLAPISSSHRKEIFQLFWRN
The experiment can be described thus: Displacement of [3H][desArg9]Lys-Bradykinin from human bradykinin B1 receptor expressed in CHO cells. It is filed as cell-based. For orientation: Displacement assays read how much labelled ligand stays bound in the presence of the test substance.

For experiment [1], the target named is T2, B2 bradykinin receptor (Homo sapiens, UniProt P30411).
T2 sequence (P30411 whole entry): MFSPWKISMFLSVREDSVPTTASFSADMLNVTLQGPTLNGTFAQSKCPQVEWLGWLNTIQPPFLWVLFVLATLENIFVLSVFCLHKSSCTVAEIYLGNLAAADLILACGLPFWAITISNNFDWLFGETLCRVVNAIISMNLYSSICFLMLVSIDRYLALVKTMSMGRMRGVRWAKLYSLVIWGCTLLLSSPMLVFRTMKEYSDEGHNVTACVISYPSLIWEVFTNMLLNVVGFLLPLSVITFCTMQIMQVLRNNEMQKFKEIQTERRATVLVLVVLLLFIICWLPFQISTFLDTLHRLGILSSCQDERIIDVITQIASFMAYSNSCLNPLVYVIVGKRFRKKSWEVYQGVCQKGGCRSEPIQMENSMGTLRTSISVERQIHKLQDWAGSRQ
The experiment can be described thus: Displacement of [3H]-Bradykinin from human bradykinin B2 receptor expressed in CHO cells membrane after 60 mins by scintillation counting. In kind it is cell membranes.

For experiment [2], the target named is T3, B2 bradykinin receptor (Homo sapiens) (UniProt P30411).
T3 sequence (whole entry): T2 sequence (P30411 whole entry)
In words: Reversible antagonist activity at human bradykinin B2 receptor expressed in dhfr-deficient CHO cells assessed as inhibition of bradykinin-induced inositol monophosphate accumulation at 100 nM preincubated for 15 mins prior bradykinin induction measured after 15 mins washout by liquid scintillation spectrometry. It is filed as functional, cell-based. The method, boiled down: (§1)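 Washout in the IP accumulation assay in CHO/hB2R cells: antagonist (3 µM or 100 nM) pre-incubated 15 min, with medium then fully replaced every 15 min in washed cells. BK (2 nM) added and the reaction stopped after one hour; IP formed quantified. Expressed as % inhibition of time-matched BK responses in vehicle-pre-incubated cells.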

Experiment [3] addresses T3, B2 bradykinin receptor (Homo sapiens). In words: Reversible antagonist activity at human bradykinin B2 receptor expressed in dhfr-deficient CHO cells assessed as inhibition of bradykinin-induced inositol monophosphate accumulation at 100 nM preincubated for 15 mins prior bradykinin induction measured after 30 mins washout by liquid scintillation spectrometry. It is filed as functional, cell-based. The method, boiled down:
as §1

Experiment [4] addresses T2, B2 bradykinin receptor. In words: Antagonist activity at human bradykinin B2 receptor expressed in dhfr-deficient CHO cells assessed as inhibition of bradykinin-induced inositol monophosphate accumulation preincubated for 15 mins prior bradykinin induction measured after 40 mins by liquid scintillation spectrometry. To be noted: read-out: pA2 (converted). In kind it is functional, cell-based. The method, boiled down:
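CHOdhfr-/hB2R cells (1.8×10^5/well) plated overnight at 37 °C, labelled 24 h with myo-[3H]inositol (1 uCi/well). Antagonist pre-incubation 15 min, then BK 1×10^-11 to 1×10^-5 M for 40 min at 37 °C in Hepes pH 7.4 buffer with 25 mM LiCl. IP1 radioactivity by liquid scintillation. Agonist curves fitted for EC50; pA2 = log(CR−1) − log[antagonist].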

Experiment [5] deals with T3, B2 bradykinin receptor (Homo sapiens). In words: Reversible antagonist activity at human bradykinin B2 receptor expressed in dhfr-deficient CHO cells assessed as inhibition of bradykinin-induced inositol monophosphate accumulation at 100 nM preincubated for 15 mins prior bradykinin induction measured after 45 mins washout by liquid scintillation spectrometry. It is filed as functional, cell-based. The method, boiled down:
as §1

Experiment [6] deals with T4, B2 bradykinin receptor (Cavia porcellus, UniProt O70526).
T4 sequence (O70526 whole entry): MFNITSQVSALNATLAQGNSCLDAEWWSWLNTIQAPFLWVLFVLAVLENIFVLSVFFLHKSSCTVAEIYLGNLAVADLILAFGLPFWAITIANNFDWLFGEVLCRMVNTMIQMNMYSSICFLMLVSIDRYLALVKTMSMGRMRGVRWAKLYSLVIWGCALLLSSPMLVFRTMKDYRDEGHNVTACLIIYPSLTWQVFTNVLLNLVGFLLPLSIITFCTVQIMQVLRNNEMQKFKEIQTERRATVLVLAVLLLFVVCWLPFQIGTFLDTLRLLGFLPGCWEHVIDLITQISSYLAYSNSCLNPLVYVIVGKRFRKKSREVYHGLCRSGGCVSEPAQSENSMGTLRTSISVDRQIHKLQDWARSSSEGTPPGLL
The experiment can be described thus: Antagonist activity at guinea pig bradykinin B2 receptor in longitudinal smooth muscle assessed as inhibition of bradykinin-induced contractile responses. In kind it is functional. The settings on record: read-out: pA2 (converted).

The next experiment deals with Cavia porcellus. The experiment can be described thus: Inhibition of bradykinin-induced bronchoconstriction in anesthetized Dunkin-Hartley guinea pig at […], it 5 mins prior bradykinin-induction for every 30 mins up to 210 mins. In kind it is functional, organism-based. The method, boiled down:
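Anaesthetized male Dunkin Hartley guinea pigs, 350–400 g. Compound given intratracheally, then repeated iv BK challenges (10 nmol/kg) with bronchoconstriction recorded.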

The target in experiment [7] is T3, B2 bradykinin receptor (Homo sapiens). The experiment can be described thus: Reversible antagonist activity at human bradykinin B2 receptor expressed in dhfr-deficient CHO cells assessed as inhibition of bradykinin-induced inositol monophosphate accumulation at 3 uM preincubated for 15 mins prior bradykinin induction measured after 30 mins washout by liquid scintillation spectrometry. It is filed as functional, cell-based. An outline of the steps: as §1

Experiment [8] has the same target. The experiment can be described thus: Reversible antagonist activity at human bradykinin B2 receptor expressed in dhfr-deficient CHO cells assessed as inhibition of bradykinin-induced inositol monophosphate accumulation at 3 uM preincubated for 15 mins prior bradykinin induction measured after 15 mins washout by liquid scintillation spectrometry. It is filed as functional, cell-based. An outline of the steps: as §1

Experiment [9] shares this target. In words: Reversible antagonist activity at human bradykinin B2 receptor expressed in dhfr-deficient CHO cells assessed as inhibition of bradykinin-induced inositol monophosphate accumulation at 3 uM preincubated for 15 mins prior bradykinin induction measured after 45 mins washout by liquid scintillation spectrometry. In kind it is functional, cell-based. The method, boiled down:
as §1

Structures are written as SMILES. Activity calls are given as the source filed them. No cut-off for these calls is given here.

What is called Ki is the equilibrium dissociation constant of an inhibitor or competing ligand from its target. In general, inhibition refers to the change of the read-out against control, counted positive when it falls. With `Cc1cc(C)c2cccc(OCc3c(Cl)ccc(S(=O)(=O)NC4(C(=O)N5CC[N+]6(CCCCC6)CC5)CCOCC4)c3Cl)c2n1`, the inhibition constant Ki is more than 10 µM on B1 bradykinin receptor and 0.398 nM on B2 bradykinin receptor [1]. The inhibition in [2] is 72%; in [3], 9%; in [5], -0%. Further, the Kb on B2 bradykinin receptor [4] was 2.63 nM.

With `Cc1cc(C)c2cccc(OCc3c(Cl)ccc(S(=O)(=O)NC4(C(=O)N5CCN(C(=O)CCCC[N+](C)(C)C)CC5)CCOCC4)c3Cl)c2n1`, the Ki at B1 bradykinin receptor is more than 10 µM; on B2 bradykinin receptor [1], 0.0794 nM. Besides, the Kb is 0.0631 nM at B2 bradykinin receptor [6] and 0.316 nM on B2 bradykinin receptor [4]. Also, the inhibition result in the experiment on Cavia porcellus is “inactive”.

For `Cc1cc(C)c2cccc(OCc3c(Cl)ccc(S(=O)(=O)NC4(C(=O)N5CCC(CCCC[N+](C)(C)C)CC5)CCOCC4)c3Cl)c2n1`, the figures for the Ki at B1 bradykinin receptor and at B2 bradykinin receptor [1] were more than 10 µM and 0.631 nM, respectively. Also, the inhibition is 6% in experiment [7], 23% in [8] and -0% in experiment [9]. In addition, on B2 bradykinin receptor [4], the Kb is 3.98 nM.

(Values after ChEMBL document CHEMBL1955756, “Design and synthesis of novel sulfonamide-containing bradykinin hB(2) receptor antagonists. Synthesis and structure-relationships of α,α-tetrahydropyranylglycine” (Bioorg Med Chem, 2012).)
